Measured values published in ChEMBL document CHEMBL3808280, “GroEL/ES inhibitors as potential antibiotics” (Bioorg Med Chem Lett, 2016).

How the values were obtained:
Acinetobacter baumannii = assay: Antibacterial activity against multidrug resistant Acinetobacter baumannii 2208 (ATCC 19606) assessed as reduction in bacterial growth incubated for 6 to 8 hrs; type: functional
In short: (§1)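 Broth proliferation assay. S. aureus and MRSA grown in ATCC Medium 18, other pathogens in Brain Heart Infusion. Stagnant incubation at 37°C under breathable seal. OD600 read at mid-log (6-8 h) and corrected with bacteria-free baseline plates. EC50 by variable-slope nonlinear fit, at least triplicate.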

Pseudomonas aeruginosa = assay: Antibacterial activity against multidrug resistant Pseudomonas aeruginosa NCTC 10332 (ATCC 10145) assessed as reduction in bacterial growth incubated for 6 to 8 hrs; type: functional, organism-based; in short: as §1
Staphylococcus aureus [1] = assay: Antibacterial activity against methicillin susceptible Staphylococcus aureus subsp. aureus Seattle 1945 (ATCC 25923) assessed as reduction in bacterial growth incubated for 6 to 8 hrs
Enterococcus faecium = assay: Antibacterial activity against multidrug resistant Enterococcus faecium NCTC 7171 (ATCC 19434) assessed as reduction in bacterial growth incubated for 6 to 8 hrs; type: functional, organism-based; in short: as §1
Enterobacter cloacae = assay: Antibacterial activity against multidrug resistant Enterobacter cloacae subsp. cloacae CDC 442-68 (ATCC 13047) assessed as reduction in bacterial growth incubated for 6 to 8 hrs; type: functional, organism-based; in short: as §1
Staphylococcus aureus [2] = assay: Antibacterial activity against methicillin resistant Staphylococcus aureus subsp. aureus HPV107 (ATCC BAA-44) assessed as reduction in bacterial growth incubated for 6 to 8 hrs; type: functional, organism-based; in short: as §1
[3] = test system: Klebsiella pneumoniae subsp. pneumoniae; assay: Antibacterial activity against multidrug resistant Klebsiella pneumoniae subsp. pneumoniae NCTC 9633 (ATCC 13883) assessed as reduction in bacterial growth incubated for 6 to 8 hrs; type: functional, organism-based; in short: as §1
Escherichia coli [4] = assay: Antibacterial activity against Escherichia coli DH5alpha assessed as reduction in bacterial growth incubated for 6 to 8 hrs; type: functional, organism-based; details: DH5[alpha]
Bacillus subtilis = assay: Antibacterial activity against Bacillus subtilis 168 assessed as reduction in bacterial growth incubated for 6 to 8 hrs; type: functional, organism-based; details: subsp. subtilis str. 168
E. coli GroEL/ES [5] = target: T1, E. coli GroEL/ES (Escherichia coli, UniProt P0A6F5); assay: (§2) Inhibition of Escherichia coli GroEL/GroES using Escherichia coli GroEL expressed in Escherichia coli DH5alpha cells and Escherichia coli GroES expressed in Escherichia coli BL21(DE3) cells assessed as reduction in pig heart native refolded MDH-mediated NADH production by micro plate reader analysis
T1 sequence (P0A6F5 whole entry, looked up): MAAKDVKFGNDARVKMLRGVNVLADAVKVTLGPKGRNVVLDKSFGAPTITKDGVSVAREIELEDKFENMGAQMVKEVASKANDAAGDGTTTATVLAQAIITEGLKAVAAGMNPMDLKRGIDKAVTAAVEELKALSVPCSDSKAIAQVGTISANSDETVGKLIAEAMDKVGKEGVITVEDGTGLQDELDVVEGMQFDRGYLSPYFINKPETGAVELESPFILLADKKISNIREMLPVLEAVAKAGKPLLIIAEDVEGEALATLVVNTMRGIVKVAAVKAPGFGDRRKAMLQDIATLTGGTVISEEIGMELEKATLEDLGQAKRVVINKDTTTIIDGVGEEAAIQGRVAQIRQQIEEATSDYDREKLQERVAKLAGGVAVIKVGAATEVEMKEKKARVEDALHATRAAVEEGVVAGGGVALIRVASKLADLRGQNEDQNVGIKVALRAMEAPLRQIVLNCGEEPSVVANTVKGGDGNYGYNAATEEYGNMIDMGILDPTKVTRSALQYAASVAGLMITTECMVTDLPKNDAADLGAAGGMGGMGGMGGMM
In short: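 Native MDH counter-screen. GroEL/ES-dMDH refolding run 60 min at 37°C, then EDTA-quenched without compound. IC50 averaged from at least triplicate.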

HSP60/HSP10 [6] = target: T2, HSP60/HSP10 (Homo sapiens, UniProt P10809); assay: Inhibition of human HSP60/HSP10 expressed in Escherichia coli Rosetta2(DE3) cells assessed as inhibition of denatured pig heart MDH refolding by measuring reduction in NADH production incubated for 60 mins by micro plate reader analysis
T2 sequence (P10809 whole entry): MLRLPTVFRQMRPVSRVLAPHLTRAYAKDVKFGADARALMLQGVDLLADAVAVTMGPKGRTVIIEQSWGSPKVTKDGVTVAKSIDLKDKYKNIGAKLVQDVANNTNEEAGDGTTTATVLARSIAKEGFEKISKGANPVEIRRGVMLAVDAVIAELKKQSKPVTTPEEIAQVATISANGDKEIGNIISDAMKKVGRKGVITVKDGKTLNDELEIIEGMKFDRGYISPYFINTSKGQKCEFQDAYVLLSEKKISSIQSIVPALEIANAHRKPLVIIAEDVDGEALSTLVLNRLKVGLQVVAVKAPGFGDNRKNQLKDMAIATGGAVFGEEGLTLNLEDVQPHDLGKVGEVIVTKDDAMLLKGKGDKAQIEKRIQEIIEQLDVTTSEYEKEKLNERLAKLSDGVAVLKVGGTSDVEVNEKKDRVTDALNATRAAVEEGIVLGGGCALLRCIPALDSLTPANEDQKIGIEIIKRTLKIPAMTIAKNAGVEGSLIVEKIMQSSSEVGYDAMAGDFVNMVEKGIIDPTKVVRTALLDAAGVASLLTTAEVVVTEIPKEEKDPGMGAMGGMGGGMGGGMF
T2 sequence (P61604 whole entry, further chain): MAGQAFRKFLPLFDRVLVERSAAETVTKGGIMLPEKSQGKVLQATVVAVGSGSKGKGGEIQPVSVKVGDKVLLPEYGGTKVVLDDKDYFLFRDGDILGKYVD
In short: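 Pig heart MDH was denatured in guanidine-HCl (dMDH) and complexed with HSP60, then HSP10, in Tris pH 7.4/KCl/MgCl2/DTT buffer. EDTA quench (100 mM final); refolded MDH activity was followed with mesoxalate/NADH at 340 nm.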

E. coli GroEL/ES [7] = target: T1, E. coli GroEL/ES; assay: (§3) Inhibition of Escherichia coli GroEL/GroES using Escherichia coli GroEL expressed in Escherichia coli DH5alpha cells and Escherichia coli GroES expressed in Escherichia coli BL21(DE3) cells assessed as inhibition of denatured rhodanese refolding by measuring reduction in thiocyanate production incubated for 60 mins by micro plate reader analysis
In short: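 Urea-denatured rhodanese bound to GroEL/GroES in folding buffer containing thiosulfate. After 60 min at 37°C, thiocyanate reaction (KCN, thiosulfate, phosphate) run, then formaldehyde quench and ferric nitrate added. Fe(SCN)3 read at 460 nm after 15 min RT, with protein-free baseline plates.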

E. coli GroEL/ES [8] = target: T1, E. coli GroEL/ES; assay: as §3, with “pig heart MDH” for “rhodanese”, “NADH” for “thiocyanate”
In short: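 Denatured MDH (guanidine-HCl/DTT, 30 min RT) bound to GroEL with GroES in Tris pH 7.4, KCl, MgCl2, DTT buffer. 60 min at 37°C, EDTA quench to 100 mM. Refolded MDH activity read with mesoxalate/NADH at 340 nm. Log-averaged IC50 from replicates.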

Escherichia coli [9] = assay: Antibacterial activity against Escherichia coli SM101 assessed as reduction in bacterial growth incubated for 12 hrs by UV-Vis spectrophotometric analysis; type: functional, organism-based; details: SM101, 12 h
HSP60/HSP10 [10] = target: T2, HSP60/HSP10; assay: Inhibition of human HSP60/HSP10 expressed in Escherichia coli Rosetta2(DE3) cells assessed as reduction in denatured pig heart MDH ATPase activity by malachite green dye based assay
HEK293 = assay: Cytotoxicity against HEK293 cells assessed as reduction in cell viability after 48 hrs by alamar blue assay; type: cell-based; details: Homo sapiens, HEK293, 48 h
[11] = Cytotoxicity against human THLE3 cells assessed as reduction in cell viability after 48 hrs by alamar blue assay; type: cell-based; details: THLE3, 48 h
Escherichia coli [12] = assay: Antibacterial activity against acrB-deficient Escherichia coli MC4100 assessed as reduction in bacterial growth incubated for 6 to 8 hrs; type: functional, organism-based
E. coli GroEL/ES [13] = target: T1, E. coli GroEL/ES; assay: as §2, with “in” for “in pig heart”, “rhodanese-mediated thiocyanate” for “MDH-mediated NADH”

| SMILES | EC50 (Acinetobacter baumannii) [µM] | EC50 (Pseudomonas aeruginosa) [µM] | EC50 (Staphylococcus aureus [1]) [µM] | EC50 (Enterococcus faecium) [µM] | EC50 (Enterobacter cloacae) [µM] | EC50 (Staphylococcus aureus [2]) [µM] | EC50 [3] [µM] | EC50 (Escherichia coli [4]) [µM] | EC50 (Bacillus subtilis) [µM] | IC50 (E. coli GroEL/ES [5]) [µM] | IC50 (HSP60/HSP10 [6]) [µM] | IC50 (E. coli GroEL/ES [7]) [µM] | IC50 (E. coli GroEL/ES [8]) [µM] | EC50 (Escherichia coli [9]) [µM] | IC50 (HSP60/HSP10 [10]) [µM] | EC50 (HEK293) [µM] | EC50 [11] [µM] | EC50 (Escherichia coli [12]) [µM] | IC50 (E. coli GroEL/ES [13]) [µM] |
| --- | --- | --- | --- | --- | --- | --- | --- | --- | --- | --- | --- | --- | --- | --- | --- | --- | --- | --- | --- |
| CN[C@@H]1[C@H](O[C@H]2[C@H](O[C@H]3[C@H](O)[C@@H](O)[C@H](N=C(N)N)[C@@H](O)[C@@H]3N=C(N)N)O[C@@H](C)[C@]2(O)C=O)O[C@@H](CO)[C@H](O)[C@H]1O [STREPTOMYCIN] | > 100 | 2.9 | 3.6 | 50 | > 100 | > 100 | 3.4 | – | – | – | – | – | – | – | – | – | – | – | – |
| COc1cc(/C=C2/C(=N)N3N=C(CC(C)C)SC3=NC2=O)ccc1OC(=O)c1ccc(F)cc1 | > 100 | > 100 | > 100 | > 100 | > 100 | > 100 | > 100 | > 100 | 13 | > 62.5 | 26 | 25 | 24 | 25 | > 250 | > 100 | > 100 | > 100 | – |
| CC1(C)S[C@@H]2[C@H](NC(=O)[C@H](N)c3ccccc3)C(=O)N2[C@H]1C(=O)O [AMPICILLIN] | 2.5 | 27 | 0.059 | 0.63 | > 100 | 76 | 89 | – | – | – | – | – | – | – | – | – | – | – | – |
| CC(=O)c1cc2c(cc1NC(=O)c1ccccc1Br)OCCO2 | > 100 | > 100 | > 100 | > 100 | > 100 | > 100 | > 100 | > 100 | > 100 | > 62.5 | > 100 | – | – | > 100 | > 250 | > 100 | > 100 | > 100 | – |
| O=c1c([N+](=O)[O-])c(Cl)c2ccccc2n1Cc1ccccc1 | > 100 | > 100 | > 100 | > 100 | > 100 | 21 | > 100 | > 100 | 2.8 | > 62.5 | 2.8 | 22 | 5.4 | > 100 | > 250 | 17 | 3.6 | > 100 | > 100 |
| O=C(NCCO)Nc1ccc2nc(-c3ccco3)c(-c3ccco3)nc2c1 | > 100 | > 100 | > 100 | > 100 | > 100 | > 100 | > 100 | > 100 | > 100 | > 62.5 | 15 | 2.6 | 6.5 | > 100 | > 250 | > 100 | > 100 | > 100 | 1.4 |
| COc1cccc(/C=C2/SC(=S)N(CCC(=O)Nc3ccc(O)cc3)C2=O)c1 | > 100 | > 100 | 80 | > 100 | > 100 | > 100 | > 100 | > 100 | > 100 | > 62.5 | 13 | 9.6 | 4.7 | > 100 | > 250 | > 100 | > 100 | > 100 | 12 |
| O=C(Nc1ccc2nc(-c3ccco3)c(-c3ccco3)nc2c1)N1CCCC1 | > 100 | > 100 | > 100 | > 100 | > 100 | > 100 | > 100 | > 100 | > 100 | > 62.5 | 13 | 2.4 | 4.7 | > 100 | > 250 | > 100 | > 100 | > 100 | 2.1 |
| O=C(N[C@H](CO)[C@H](O)c1ccc([N+](=O)[O-])cc1)C(Cl)Cl [CHLORAMPHENICOL] | 65 | 16 | 2.2 | 2.1 | 2.2 | 2.3 | 1.4 | – | – | – | – | – | – | – | – | – | – | – | – |
| NC[C@H]1O[C@H](O[C@H]2[C@H](O)[C@@H](O[C@H]3O[C@H](CO)[C@@H](O)[C@H](N)[C@H]3O)[C@H](N)C[C@@H]2N)[C@H](O)[C@@H](O)[C@@H]1O [KANAMYCIN] | 16 | 25 | 8.2 | > 100 | 37 | > 100 | 45 | – | – | – | – | – | – | – | – | – | – | – | – |
| CN(C)c1ccc(O)c2c1C[C@H]1C[C@H]3[C@H](N(C)C)C(O)=C(C(N)=O)C(=O)[C@@]3(O)C(O)=C1C2=O [MINOCYCLINE] | < 0.05 | 2.4 | < 0.05 | < 0.05 | 1.5 | 0.35 | 0.7 | – | – | – | – | – | – | – | – | – | – | – | – |
| CO[C@H]1/C=C/O[C@@]2(C)Oc3c(C)c(O)c4c(O)c(c(/C=N/N5CCN(C)CC5)c(O)c4c3C2=O)NC(=O)/C(C)=C\C=C\[C@H](C)[C@H](O)[C@@H](C)[C@@H](O)[C@@H](C)[C@H](OC(C)=O)[C@@H]1C [RIFAMPIN] | 0.47 | 5.2 | < 0.05 | 1.2 | 6.2 | 0.15 | 5.4 | – | – | – | – | – | – | – | – | – | – | – | – |
| COc1ccc(C(=O)N/N=C/c2ccc(O)c3ncccc23)cc1 | 32 | > 100 | > 100 | > 100 | > 100 | 56 | 95 | > 100 | 83 | > 62.5 | > 100 | 18 | 31 | 19 | > 250 | 7.7 | 15 | > 100 | 52 |
| CNC(=O)Nc1ccc2nc(-c3ccco3)c(-c3ccco3)nc2c1 | > 100 | > 100 | > 100 | > 100 | > 100 | 94 | > 100 | > 100 | > 100 | > 62.5 | 7.4 | 2.5 | 3 | > 100 | > 250 | > 100 | > 100 | > 100 | 2.5 |
| CCCCCCCCCC(=O)N[C@@H](Cc1c[nH]c2ccccc12)C(=O)N[C@@H](CC(N)=O)C(=O)N[C@@H](CC(=O)O)C(=O)N[C@@H]1C(=O)NCC(=O)N[C@@H](CCCN)C(=O)N[C@@H](CC(=O)O)C(=O)N[C@H](C)C(=O)N[C@@H](CC(=O)O)C(=O)NCC(=O)N[C@H](CO)C(=O)N[C@@H]([C@H](C)CC(=O)O)C(=O)N[C@@H](CC(=O)c2ccccc2N)C(=O)O[C@@H]1C [DAPTOMYCIN] | > 100 | > 100 | 5.7 | 33 | > 100 | 5.7 | > 100 | – | – | – | – | – | – | – | – | – | – | – | – |
